The source made the active and inactive calls. No cut-off for these calls is given here.
What was measured:
[1] = system: Woodchuck hepatitis virus; assay: Antiviral activity against woodchuck hepatitis virus infected woodchucks assessed as log reduction of serum viral DNA per ml of serum after 4 weeks; type: functional
[2] = system: Duck hepatitis B virus; assay: Antiviral activity against Duck hepatitis B virus infected ip dosed ducklings assessed as log reduction of serum viral DNA copies per ml of serum after 10 days
[3] = system: Duck hepatitis B virus; assay: Antiviral activity against Duck hepatitis B virus chronically infected ducklings assessed as log reduction of serum viral DNA copies per ml of serum at 20 mg/kg, ip after 10 days; settings: route intraperitoneal
[4] = system: Duck hepatitis B virus; assay: Antiviral activity against Duck hepatitis B virus experimentally infected ducklings assessed as log reduction of serum viral DNA copies per ml of serum at 40 mg/kg, ip after 10 days; settings: route intraperitoneal
[5] = system: Woodchuck hepatitis virus; assay: Antiviral activity against woodchuck hepatitis virus chronically infected woodchucks assessed as reduction of serum viral DNA at 1 mg/kg/day, po after 4 weeks; type: functional, organism-based
Outline: (§1)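 Chronic WHV carriers were stratified into groups of five. They were dosed orally once daily for 4 weeks at 1, 3, 10 or 30 mg/kg/day, or given liquid-diet placebo; drug was dissolved in saline and suspended in diet by syringe. Serum WHV DNA was measured weekly by triplicate dot blot (sensitivity 1.0 x 107 WHVge/ml) or triplicate real-time PCR (1.0 x 103 WHVge/ml) against pWHV8 standards. Log values were compared with pretreatment and placebo by repeated-measures ANOVA with Holm-Sidak tests.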

[6] = Cmax in woodchuck hepatitis virus-negative woodchucks at 33.3 mg/kg, iv administered as single dose followed by dose of 33.3 mg/kg, po after 4 weeks washout period; type: ADME, organism-based; settings: marmota monax, in vivo
Outline: (§2)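 Three WHV-negative adult woodchucks got a 33.3 mg/kg iv bolus, with one saline control. After a 4-week washout the same three got 33.3 mg/kg orally. Blood was drawn predose and at 0.25–24 h. Serum APD and DXG were measured by HPLC-UV (LOQ 0.2 µM) and analysed noncompartmentally. AUC0-∞ used the trapezoidal rule, extrapolated by Clast/λz.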

[7] = AUC (0 to infinity) in woodchuck hepatitis virus-negative woodchucks at 33.3 mg/kg, iv administered as single dose followed by dose of 33.3 mg/kg, po after 4 weeks washout period; type: ADME, organism-based; settings: marmota monax, plasma; outline: as §2
[8] = system: Woodchuck hepatitis virus; assay: Antiviral activity against woodchuck hepatitis virus chronically infected woodchucks assessed as reduction of viral DNA replicative intermediates at 3 mg/kg/day, po after 4 weeks; type: functional, organism-based
Outline: (§3)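 Liver biopsies were taken by ultrasound-guided needle under ketamine/xylazine anaesthesia. Timing was 1 week before and at the end of 4 weeks of once-daily oral dosing (1–30 mg/kg/day or placebo diet; five woodchucks per group). Samples were snap-frozen and stored at –70°C. Hepatic WHV DNA replicative intermediates were quantified by Southern blot hybridization and compared with placebo.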

[9] = system: Woodchuck hepatitis virus; assay: Antiviral activity against woodchuck hepatitis virus chronically infected in woodchucks M7250 assessed as reduction in anti-WHs antibody levels at 30 mg/kg/day, po after 4 weeks; type: functional, organism-based
[10] = system: Woodchuck hepatitis virus; assay: Antiviral activity against woodchuck hepatitis virus chronically infected woodchucks assessed as log reduction of serum viral DNA at 10 mg/kg/day, po after 4 weeks; type: functional
Outline: (§4)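 Chronic WHV-carrier adult woodchucks were stratified into groups of five and dosed orally once daily for 4 weeks (saline solution in liquid diet; diet-alone placebo). Serum WHV DNA was measured weekly by dot blot (sensitivity 1.0 x 10^7 WHVge/ml) or by triplicate real-time PCR (sensitivity 1.0 x 10^3 WHVge/ml) against pWHV8 standards. Log values were compared with week 0 and placebo by repeated-measures ANOVA with Holm-Sidak.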

[11] = Terminal elimination half life in orally dosed monkey; type: ADME, organism-based, Macaca mulatta; settings: rhesus monkey, in vivo, po; read-out: beta t1/2 (converted)
[12] = Terminal elimination half life in orally dosed mouse; type: ADME, organism-based; settings: in vivo, po, read-out: beta t1/2 (converted)
[13] = Terminal elimination half life in woodchuck hepatitis virus-negative woodchucks at 33.3 mg/kg, iv administered as single dose followed by dose of 33.3 mg/kg, po after 4 weeks washout period; type: ADME, organism-based; settings: marmota monax, in vivo, read-out: beta t1/2 (converted); outline: as §2
[14] = system: Woodchuck hepatitis virus; assay: Antiviral activity against woodchuck hepatitis virus chronically infected woodchucks assessed as log reduction of serum viral DNA at 3 mg/kg/day, po after 4 weeks; type: functional; outline: as §4
[15] = Terminal elimination half life in woodchuck hepatitis virus-negative woodchucks at 33.3 mg/kg, iv administered as single dose; type: ADME, organism-based; design: dose 33.3 mg/kg, route intravenous; settings: marmota monax, in vivo, read-out: beta t1/2 (converted); outline: as §2
[16] = Cmax in woodchuck hepatitis virus-negative woodchucks at 33.3 mg/kg, iv administered as single dose; type: ADME, organism-based; design: dose 33.3 mg/kg, route intravenous; settings: marmota monax, in vivo; outline: as §2
[17] = system: Marmota monax; assay: Toxicity in woodchuck hepatitis virus chronically infected woodchucks assessed as change in body weight administered once daily for 4 weeks; type: organism-based; settings: in vivo, 672 h
[18] = system: Woodchuck hepatitis virus; assay: Antiviral activity against woodchuck hepatitis virus chronically infected in woodchucks assessed as reduction in viral surface antigen level in blood at 30 mg/kg/day, po after 4 weeks; type: functional
Outline: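 Adult woodchucks chronically infected with WHV, in groups of five, got the drug dissolved in isotonic saline and suspended in a semisynthetic liquid diet, by oral dose syringe once daily for 4 weeks. Placebo was diet alone. Serum WHsAg was measured by WHV-specific enzyme immunoassay (optical density units) before, during and after treatment up to week 16.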

[19] = system: Woodchuck hepatitis virus; assay: Antiviral activity against woodchuck hepatitis virus chronically infected in woodchucks assessed as reduction in anti-WHV core antigen antibody levels at 30 mg/kg/day, po after 4 weeks; type: functional, organism-based
[20] = system: Woodchuck hepatitis virus; assay: Antiviral activity against woodchuck hepatitis virus chronically infected woodchucks assessed as reduction of viral DNA replicative intermediates at 1 mg/kg/day, po after 4 weeks; type: functional, organism-based; outline: as §3
[21] = AUC (0 to infinity) in woodchuck hepatitis virus-negative woodchucks at 33.3 mg/kg, iv administered as single dose; type: ADME, organism-based; design: time infinity, dose 33.3 mg/kg, route intravenous; settings: marmota monax, plasma; outline: as §2
[22] = system: Woodchuck hepatitis virus; assay: Antiviral activity against woodchuck hepatitis virus chronically infected in woodchucks M7236 assessed as reduction in anti-WHs antibody levels at 30 mg/kg/day, po after 4 weeks; type: functional, organism-based
[23] = system: Rhesus monkey; assay: AUC in po dosed rhesus monkey assessed as serum 9-(beta-D-1,3-dioxolan-4-yl)guanine level; type: ADME, organism-based, Macaca mulatta, Plasma; settings: in vivo
[24] = system: Woodchuck hepatitis virus; assay: Antiviral activity against woodchuck hepatitis virus chronically infected woodchucks assessed as log reduction of viral DNA replicative intermediates at 30 mg/kg/day, po after 4 weeks relative to control; type: functional, organism-based; outline: as §3
[25] = system: Woodchuck hepatitis virus; assay: Antiviral activity against woodchuck hepatitis virus chronically infected woodchucks assessed as reduction of viral DNA replicative intermediates at 10 mg/kg/day, po after 4 weeks; type: functional, organism-based; outline: as §3
[26] = system: Woodchuck hepatitis virus; assay: Antiviral activity against woodchuck hepatitis virus chronically infected orally dosed woodchucks assessed as reduction in serum viremia administered once daily for 4 weeks; type: functional, organism-based; outline: as §1
[27] = system: Marmota monax; assay: Toxicity in woodchuck hepatitis virus chronically infected woodchuck assessed as serum sorbitol dehydrogenase level at 30 mg/kg/day, po after 4 weeks; type: organism-based; design: route oral; settings: in vivo, 672 h
Outline: (§5)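 Serum ALT and SDH were measured as hepatocellular injury markers in chronic WHV carriers dosed orally once daily for 4 weeks. Blood was drawn under ketamine (50 mg/kg) and xylazine (5 mg/kg) im anaesthesia before treatment and weekly during treatment.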

[28] = system: Woodchuck hepatitis virus; assay: Antiviral activity against woodchuck hepatitis virus chronically infected woodchucks assessed as log reduction of serum viral DNA at 30 mg/kg/day, po after 4 weeks; type: functional; outline: as §4
[29] = system: Marmota monax; assay: Toxicity in woodchuck hepatitis virus chronically infected woodchuck assessed as serum alanine aminotransferase level at 30 mg/kg/day, po after 4 weeks; type: organism-based; design: route oral; settings: in vivo, 672 h; outline: as §5
[30] = system: Woodchuck hepatitis virus; assay: Antiviral activity against woodchuck hepatitis virus infected woodchucks assessed as log reduction of serum viral DNA per ml of serum after 12 weeks; type: functional

In the case of `Nc1ccn([C@H]2C[C@H](O)[C@@H](CO)O2)c(=O)n1` [DOXECITINE], the Activity [1] is reported as 2.
In the case of `Nc1nc(N)c2ncn([C@H]3CO[C@@H](CO)O3)c2n1` [AMDOXOVIR], the Activity [2] is reported as “Dose-dependent effect”, the Activity [3] is reported as 0.3 and the Activity [4] is reported as 0.9.
In the case of `Nc1ncc2ncn([C@H]3CO[C@@H](CO)O3)c2n1`, the Activity [5] is reported as “inactive”, the Cmax [6] is reported as 16.8 µM and the AUC(0-inf) [7] is reported as 49.4 µM·h. The Activity [8] was “inactive”, the Activity [9] was “inactive” and the Activity [10] was 0.7. The half-life [11] was 0.5 h, the half-life [12] was 0.3 h and the half-life [13] was 3 h. It also gave an Activity [14] of 0.4, a half-life [15] of 1.7 h and a Cmax [16] of 112 µM. The Activity [17] was “Non-toxic”, the “fold change (FC)” value [18] was 1.4 and the Activity [19] was “inactive”. For the same molecule, the Activity [20] was “inactive”, the AUC(0-inf) [21] was 203 µM·h and the Activity [22] was “inactive”. For the same molecule, the “%AUC” value [23] was 75%, the Activity [24] was “Active” and the Activity [25] was “inactive”. For the same molecule, the Activity [26] was “Dose-dependent effect”, the Activity [27] was 211.5 IU/L and the Activity [28] was 1.9. The Activity [29] was 9.5 IU/L.
Molecule `CCCCCCCCCCCCCCCCOCCCOP(=O)(O)OCCOCn1cnc2c(=O)[nH]c(N)nc21` has an Activity [1] of 1.4.
Molecule `Cc1cn([C@@H]2C[C@@H](O)[C@H](CO)O2)c(=O)[nH]c1=O` [TELBIVUDINE] has an Activity [1] of 7.
Work on `C=C1[C@H](CO)[C@@H](O)C[C@@H]1n1cnc2c(=O)[nH]c(N)nc21.O` [ENTECAVIR] yielded an Activity [1] of 7.
With `CC(C)(C)C(=O)OCOP(=O)(COCCn1cnc2c(N)ncnc21)OCOC(=O)C(C)(C)C` [ADEFOVIR DIPIVOXIL] the Activity [1] was 1.8 and the Activity [30] was greater than 2.5.
